Values belong to the compound of their own block, whether it stands above or below them.
What was measured:
26S proteasome = test: Small peptide; type: biochemical; conditions: only at the highest concentration
GFP-ODC [1] = test: Cellular degradation of GFP-ODC; type: cell-based, human; conditions: 16 h, HEK-293T stably expressing GFP-ODC
How it was run: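 HEK-293T stably expressing GFP-ODC were grown to 80% confluency in 60 mm plates and treated 16 h with compound or DMSO. Controls: 5 μM bortezomib, 20 μM chlorpromazine. Cells were pelleted, PBS-washed and lysed in RIPA with protease inhibitors (20 min on ice). Western blot followed; only the full-length 75 kDa GFP-ODC band was quantified, in triplicate.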

[2] = tested on: human constitutive 20S proteasome; test: Small peptide; type: biochemical; conditions: for max fold increase, chymotrypsin-like site: Suc-LLVY-AMC; for max fold increase, caspase-like site: Z-LLE-AMC
How it was run: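 Human constitutive 20S proteasome (1 nM) in 38 mM Tris-HCl, 100 mM NaCl, pH 7.8 was preincubated with compound (8-point, 1.25–80 μM) at 37 °C. AMC substrates were added alone (final Suc-LLVY-AMC 20 µM, Z-LLE-AMC 20 µM, Boc-LRR-AMC 40 μM) or combined (6.67 μM each final). Fluorescence (380/460 nm) was read over 1 h at 37 °C. Hydrolysis rate was expressed as fold change versus vehicle.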

[3] = Cell viability, parallel CellTiter-Glo assay; type: cell-based, human; conditions: human, HEK-293T cells stably expressing GFP-ODC
GFP-ODC [4] = test: Cell-based GFP-ODC AlphaLISA; design: species or system human; conditions: for IC50: Homo sapiens, HEK-293T, read-out: IC50 of the AlphaLISA signal; for reduction of the GFP-ODC AlphaLISA signal: 8-point titration, fresh powder stocks
How it was run: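 HEK-293T cells stably expressing GFP-ODC, from a flow-sorted medium-GFP expressor pool, were plated at 10,000 cells/well in phenol red-free DMEM and dosed with compound or DMSO at plating. Cells were lysed in Surefire lysis buffer with shaking for 30 min at RT. Biotinylated anti-ODC plus anti-GFP acceptor bead (10× mix) went on for 1 h in the dark, then streptavidin donor bead for 30 min. Alpha signal read. Wells without anti-ODC served as negative control.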

EGFR = conditions: read-out: IC50 for EGFR tyrosine kinase inhibition; reported value; cited from earlier work
K48 ubiquitin = test: Cellular K48 ubiquitin levels; type: cell-based, human; conditions: same cell lysates as the GFP-ODC western blot
HEK-293T cells = test: Cell viability, parallel CellTiter-Glo assay; type: cell-based, human; conditions: HEK-293T cells stably expressing GFP-ODC, 8-point titration
[5] = tested on: purified human 20S proteasome; test: In vitro degradation of α-synuclein by purified 20S proteasome; type: biochemical; conditions: 3 h, compared to untreated proteasome
How it was run: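 Purified human 20S proteasome in 50 mM HEPES, 5 mM DTT, pH 7.2 was preincubated with compound or DMSO for 45 min at 37 °C. Purified α-synuclein was then added and incubated 3 h at 37 °C; final reaction was 0.3 μM α-synuclein and 10 nM proteasome. GAPDH (0.5 μM) was added as loading control. α-Synuclein remaining was quantified by western blot versus DMSO.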

[6] = Solubility observed in the AlphaLISA dose response; type: physicochemical; conditions: at higher concentrations of the dose response
[7] = combination of the three fluorogenic peptide probes

activation of the 26S proteasome (26S proteasome): 2 fold
overall max fold increase of 20S proteasome activity [2, 7]: 6.3 fold
Structure (SMILES): CN(C)CCCN1c2ccccc2Sc2ccc(Cl)cc21 [CPZ, chlorpromazine]
full-length GFP-ODC remaining (GFP-ODC [1]; 20 μM compound): 97%
catalytic sites of the 20S proteasome activated ([2]; individual fluorogenic peptide substrates): only activated the chymotrypsin-like site

Structure (SMILES): CCN(CC)CCNc1ccc(CO)c2sc3ccccc3c(=O)c12 [Hycanthone]
CC50 [3]: 69.7 µM
IC50 (GFP-ODC [4]): 15.1 µM

IC50 (GFP-ODC [4]): 4.8 µM
Structure (SMILES): CCN(CC)CCCC(C)Nc1c2ccc(Cl)cc2nc2ccc(OC)cc12 (centres unmarked) [Quinacrine]

Structure (SMILES): CC(C)C[C@H]1C(=O)N2CCC[C@H]2[C@]2(O)O[C@](NC(=O)[C@@H]3C=C4c5cccc6[nH]c(Br)c(c56)C[C@H]4N(C)C3)(C(C)C)C(=O)N12 [bromocriptine]
reduction of the GFP-ODC AlphaLISA signal (GFP-ODC [4]): did not reduce the AlphaLISA signal below 50% (Figure S2) or did not reduce the AlphaLISA signal without significant cell death

activation of the 26S proteasome (26S proteasome): 2.5- to 3 fold
IC50 (GFP-ODC [4]): 5.4 µM
max fold increase, trypsin-like site ([2]; Boc-LRR-AMC): 5.9 fold
max fold increase, chymotrypsin-like site [2]: 5.1 fold
max fold increase, caspase-like site [2]: 3.1 fold
overall max fold increase of 20S proteasome activity [2, 7]: 5.7 fold
EC200, concentration at which the rate of proteolysis was doubled compared to the vehicle control ([2]; combination of the three fluorogenic peptide probes, 1 nM 20S): 12 µM
α-synuclein remaining ([5]; 10 μM compound): 68%
α-synuclein remaining ([5]; 20 μM compound): 48%
solubility [6]: poor solubility at higher concentrations
Structure (SMILES): C#Cc1cccc(Nc2ncnc3cc(OCCOC)c(OCCOC)cc23)c1 [erlotinib]
IC50 (EGFR): 0.002 µM
effect on K48 ubiquitin / levels of ubiquitinylated proteins (K48 ubiquitin): no impact on the levels of ubiquitinylated proteins
cell cytotoxicity (HEK-293T cells): no significant cell cytotoxicity
full-length GFP-ODC remaining (GFP-ODC [1]; 10 μM compound): 34%
full-length GFP-ODC remaining (GFP-ODC [1]; 20 μM compound): 16%

Structure (SMILES): CNCCC(Oc1ccc(C(F)(F)F)cc1)c1ccccc1 (centres unmarked) [fluoxetine]
reduction of the GFP-ODC AlphaLISA signal (GFP-ODC [4]): did not reduce the AlphaLISA signal below 50% (Figure S2) or did not reduce the AlphaLISA signal without significant cell death

Structure (SMILES): COC(=O)C[C@](O)(CCCC(C)(C)O)C(=O)O[C@@H]1C(OC)=C[C@]23CCCN2CCc2cc4c(cc2[C@H]13)OCO4 [homoharringtonine]
reduction of the GFP-ODC AlphaLISA signal (GFP-ODC [4]): significantly decreased the AlphaLISA signal but not in a dose-dependent manner

Structure (SMILES): O=C(N/N=C/c1ccc([N+](=O)[O-])o1)c1ccc(O)cc1 [nifuroxazide]
cell cytotoxicity (HEK-293T cells): low cytotoxicity

Structure (SMILES): COc1cc2nc(N3CCN(C(=O)c4ccco4)CC3)nc(N)c2cc1OC [prazosin]
activation of the 26S proteasome (26S proteasome): 2.5- to 3 fold
reduction of the GFP-ODC AlphaLISA signal (GFP-ODC [4]): did not reduce the AlphaLISA signal below 50% (Figure S2) or did not reduce the AlphaLISA signal without significant cell death
full-length GFP-ODC remaining (GFP-ODC [1]; 20 μM compound): 84%
max fold increase, chymotrypsin-like site [2]: 3.5 fold
max fold increase, caspase-like site [2]: 5.8 fold
overall max fold increase of 20S proteasome activity [2, 7]: 4.5 fold

Structure (SMILES): CC(=O)S[C@@H]1CC2=CC(=O)CC[C@]2(C)[C@H]2CC[C@@]3(C)[C@@H](CC[C@@]34CCC(=O)O4)[C@H]12 [spironolactone]
cell cytotoxicity (HEK-293T cells): low cytotoxicity

Structure (SMILES): CN1CCN(CC/C=C2/c3ccccc3Sc3ccc(S(=O)(=O)N(C)C)cc32)CC1 [thiothixene]
reduction of the GFP-ODC AlphaLISA signal (GFP-ODC [4]): did not reduce the AlphaLISA signal below 50% (Figure S2) or did not reduce the AlphaLISA signal without significant cell death

Structure (SMILES): CC(C)[C@]12O[C@H]1[C@@H]1O[C@]13[C@]1(O[C@H]1C[C@H]1C4=C(CC[C@@]13C)C(=O)OC4)[C@@H]2O [triptolide]
reduction of the GFP-ODC AlphaLISA signal (GFP-ODC [4]): significantly decreased the AlphaLISA signal but not in a dose-dependent manner
